Screening results: PubChem BioAssay, Sanford-Burnham Center for Chemical Genomics
Sampled rows, rich in hits. Any-hit rate of the full collection: about 1.7%.
LMPTP block: LMPTP phosphatase inhibitors, primary screen, biochemical, fluorescence intensity, uHTS; recombinant LMPTP-A, OMFP fluorogenic substrate; hit rate 0.22% among 360,000; Low molecular weight phosphotyrosine protein phosphatase (Homo sapiens), P24666; inhibition, % at 20 µM; AID 651560, 2012;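 active = compounds that cut the enzyme signal by at least half of the control window in the single-dose screen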;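 also: plate controls were DMSO wells with enzyme plus substrate for no effect and substrate without enzyme for full effect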
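Assay system: LMPTP-A, protein tyrosine phosphatase of low molecular weight / Medium: pH 6.0 Bis-Tris buffer with DTT and Triton X-100 / Schedule: 50 min enzyme reaction at room temperature, protected from light / Measured by: endpoint fluorescence intensity from OMFP dephosphorylation / Read-out basis: % inhibition relative to no-enzyme and uninhibited control wells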
DNMT1 block: human DNMT1 methyltransferase inhibitors, primary screen, biochemical, molecular beacon, fluorescence, HinP1I cleavage, uHTS; AID 588458, 2011; hit rate 0.83% among 360,000; DNA (cytosine-5)-methyltransferase 1 (Homo sapiens), P26358; inhibition (reported as % activation of signal), % at 10 µM; in the data active = inhibition above about 50%
SUMO1 PPI mod: modulators of SUMO1 protein-protein interactions, primary screen, biochemical, uHTS; SUMO1 binding to a labelled peptide, TR-FRET, 1 h; inhibition, % at 20 µM; AID 602429, 2012; hit rate 0.33% among 360,000; in the data active = inhibition above about 37%
Scp1 inh: Scp-1 phosphatase inhibitors, primary screen, biochemical, colorimetric, uHTS | inhibition, % at 20 µM | AID 493091, 2011 | Recombinant Scp1, phosphopeptide, malachite green phosphate absorbance | hit rate 0.88% among 340,000 | Carboxy-terminal domain RNA polymerase II polypeptide A small phosphatase 1 (Homo …;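 active = inhibition above about 50% at 20 µM, limit read from the data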;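 also: plate controls were DMSO wells with enzyme for no effect and wells lacking enzyme for full effect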
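Material: truncated SCP-1 phosphatase (76-261aa) / Buffer or medium: 50 mM Tris acetate pH 5.5, 0.005% Tween-20, 10 mM MgCl2 / Compound dosing: one concentration, 20 µM, with 1.0% DMSO / Incubation: 45 min room-temperature reaction, 5 min colour, 30 min stabiliser / Detection: colorimetric free-phosphate detection, absorbance 630 nm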
STEP inh: STEP phosphatase inhibitors, primary screen, biochemical, fluorescence intensity, uHTS. Tyrosine-protein phosphatase non-receptor type 5 (Homo sapiens), P54829. recombinant STEP, OMFP fluorogenic substrate. inhibition, % at 20 µM. hit rate 0.25% among 360,000. AID 588621, 2011;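 active = inhibition at 20 µM, scaled per plate between control wells, above about 37%, limit read from the data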;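 also: 0% = DMSO with enzyme and substrate and 100% = substrate only without enzyme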
Target sequence (P54829 whole entry, looked up): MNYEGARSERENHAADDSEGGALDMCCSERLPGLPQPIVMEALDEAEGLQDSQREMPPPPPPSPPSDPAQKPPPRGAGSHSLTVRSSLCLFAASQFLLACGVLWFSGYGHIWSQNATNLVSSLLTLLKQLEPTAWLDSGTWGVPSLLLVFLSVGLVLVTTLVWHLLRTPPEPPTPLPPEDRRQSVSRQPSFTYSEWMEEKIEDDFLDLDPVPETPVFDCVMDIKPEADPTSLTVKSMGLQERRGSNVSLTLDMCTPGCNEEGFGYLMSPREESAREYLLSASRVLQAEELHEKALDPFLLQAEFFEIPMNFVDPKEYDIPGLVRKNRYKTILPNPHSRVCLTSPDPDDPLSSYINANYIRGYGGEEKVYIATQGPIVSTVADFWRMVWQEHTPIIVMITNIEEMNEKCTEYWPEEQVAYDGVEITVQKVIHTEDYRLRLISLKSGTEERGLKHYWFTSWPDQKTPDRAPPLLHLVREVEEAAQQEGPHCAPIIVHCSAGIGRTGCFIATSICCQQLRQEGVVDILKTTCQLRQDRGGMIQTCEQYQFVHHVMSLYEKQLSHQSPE
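Assay system: isolated STEP enzyme / Timing: 20 min at room temperature, dark / Doses: 20 µM, 1% DMSO / Technique: fluorescence intensity, excitation 480 nm, emission 540 nm / Reagent: fluorogenic phosphatase substrate OMFP at 25 µM final / Measure: percent inhibition scaled to no-enzyme and uninhibited-enzyme controls, plate-pattern corrected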
DNMT1 interf DR: spectral interference with molecular beacon fluorescence, dose response, artefact control for DNMT1 inhibitor project, biochemical, fluorescent molecular beacon; shares compounds with DNMT1 block; spectral interference counter-screen; IC50, µM; 200 tested, under 10 active; AID 602382, 2012; call rule not given here
DNMT1 inh conf: DNMT1 methyltransferase inhibitor retest, confirmation, biochemical, molecular beacon, fluorescence, single concentration. hit rate 8% among 2,300. shares compounds with DNMT1 block. DNMT1 molecular beacon HinP1I cleavage. inhibition, % at 10 µM;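 active = average inhibition of at least 30% in the single-concentration confirmation test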
DNMT1 interf: counter-screen for DNMT1 inhibitors: spectral interference; hit rate 1% among 2,300; AID 602387; shares compounds with DNMT1 block; DNMT1 molecular beacon spectral interference counterscreen, fluorescence 485/520; activation (fluorescence interference), % at 10 µM;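 active = activation of at least 30% at 10 µM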;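 also: DNMT1 catalytic domain with a HinP1I cleavage step and a FAM/dabcyl DNA beacon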
* = called active by the depositor.

`O=C(c1ccc2c(=O)n3c(nc2c1)CCC3)N1CCN(S(=O)(=O)c2cccc(F)c2)CC1` gave LMPTP block -0.8, DNMT1 block 79.3*, SUMO1 PPI mod 4.0, Scp1 inh -4.9, STEP inh -0.3, DNMT1 inh conf -9.6 and DNMT1 interf 2.7.
Screening Clc1ccc2c(N/N=C/c3ccc(Br)cc3)ccnc2c1 returned LMPTP block 5.2, DNMT1 block 66.4*, SUMO1 PPI mod 1.0, Scp1 inh -2.7, STEP inh 11.4, DNMT1 inh conf 3.2 and DNMT1 interf 2.0.
O=C(CCCN1C(=O)/C(=C/c2ccc3c(c2)OCO3)SC1=S)Nc1ccc(C(=O)O)cc1 was read as LMPTP block 22.0, DNMT1 block -0.2, SUMO1 PPI mod -21.9, Scp1 inh -8.3 and STEP inh 13.1.
CCOC(=O)c1c(C)[nH]c(C(=O)OCC(=O)Nc2ccc(OC)c(Cl)c2)c1C was read as LMPTP block 0.7, DNMT1 block 28.0, SUMO1 PPI mod 1.4, Scp1 inh 1.6 and STEP inh 0.0.
For CCc1nnc(NC(=O)c2ccc(-c3ccc(Cl)cc3)o2)s1 the results were LMPTP block 21.3, DNMT1 block 68.1*, SUMO1 PPI mod 0.6, Scp1 inh -5.9, STEP inh 1.0, DNMT1 inh conf 4.8 and DNMT1 interf 2.5.
For Cc1cc(-c2n[nH]c(=S)n2/N=C/c2ccc(Cl)c([N+](=O)[O-])c2)n[nH]1 the results were LMPTP block -1.7, DNMT1 block 12.1, SUMO1 PPI mod -1.2, Scp1 inh 0.3 and STEP inh -3.4.
`CCCCC[C@H](C)N1C[C@@H](COCc2ccccc2)Oc2cc(N3CC[C@H](O)C3)ccc2S1(=O)=O` gave LMPTP block 1.1 and SUMO1 PPI mod 4.3.
O=C(NCc1ccccc1C(F)(F)F)c1cccc2c1C(=O)c1ccc(N3CCOCC3)cc1S2(=O)=O was read as LMPTP block -2.0, DNMT1 block 62.4*, SUMO1 PPI mod -1.8, Scp1 inh -0.2, STEP inh -0.3, DNMT1 inh conf 7.1 and DNMT1 interf 7.7.
`Cn1nc(CC(=O)NC2CCCCCCCCCCC2)c2ccccc2c1=O` gave LMPTP block 0.3, DNMT1 block 69.1*, SUMO1 PPI mod -5.4, Scp1 inh 6.8, STEP inh 2.4, DNMT1 inh conf 1.2 and DNMT1 interf -0.1.
C=CCn1c(COc2ccc(Cl)cc2)nnc1SCC(=O)c1c(N)n(C)c(=O)n(C)c1=O was read as LMPTP block 17.4, DNMT1 block 73.0*, SUMO1 PPI mod -2.2, Scp1 inh -7.3, STEP inh 4.3, DNMT1 inh conf 4.3 and DNMT1 interf 1.8.
C=CCn1c(SCc2ccc3c(c2)OCO3)nc2scc(-c3ccco3)c2c1=O was read as LMPTP block 6.7, DNMT1 block 103.2*, SUMO1 PPI mod 24.9, Scp1 inh -9.0, STEP inh 3.3, DNMT1 inh conf 3.7 and DNMT1 interf 2.6.
O=C1C=C(c2ccc3c(c2)OCO3)C[C@@H](c2ccc3c(c2)OCO3)C1 was read as LMPTP block 0.6, DNMT1 block 6.2, SUMO1 PPI mod -4.1, Scp1 inh 6.0 and STEP inh -0.2.
Screening COc1ccc2c3c(cccc13)C(=O)CC2 returned LMPTP block 22.8, DNMT1 block 127.5*, SUMO1 PPI mod -48.2, Scp1 inh -12.1, STEP inh -91.6, DNMT1 inh conf 22.8 and DNMT1 interf 36.9*.
